ChEMBL document CHEMBL1125864, “Folate analogues. 35. Synthesis and biological evaluation of 1-deaza, 3-deaza, and bridge-elongated analogues of N10-propargyl-5,8-dideazafolic acid” (J Med Chem, 1991)

Key:
Manca = assay: Compound was evaluated for inhibition of tumor cell growth in Manca human lymphoma cell line; type: functional, cell-based; conditions: read-out: I50
SW480 = assay: Compound was evaluated for inhibition of tumor cell growth in SW/480 cell line; type: functional, cell-based; conditions: Homo sapiens, read-out: I50
How it was run: (§1)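 Cells were grown in folate-free RPMI 1640 with 10% dialyzed FCS and 20 nM leucovorin, seeding SW480 at 8000 and MCF-7 at 10000 cells/well. After 24 h at 37 °C and 5% CO₂, drug diluted in leucovorin-free medium was added to triplicate wells for 96 h. Growth was read by MTT reduction (1 h), followed by DMSO solubilization and absorbance.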

MCF7 = assay: Compound was evaluated for inhibition of tumor cell growth in MCF-7 cell line; type: functional, cell-based; conditions: Homo sapiens, read-out: I50; how it was run: as §1
MOLT-4 = assay: Compound was evaluated for inhibition of MTX influx into MOLT-4 cells; type: functional, cell-based; conditions: Homo sapiens, read-out: I50
How it was run: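 MOLT-4 cells were grown in folate-free RPMI-1640 with 10% dialyzed FCS and 20 nM leucovorin, then resuspended in pH 7.4 Tris/bicarbonate buffer with 10 mM DTT at 37 °C. Test compound was added with TLC-purified ³H-MTX at t = 0. Timed aliquots were spun through 1-bromododecane, and pellets were NaOH-extracted and scintillation counted. Rates came from 4–5 linear points at ≤10 min.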

[1] = It is the ratio of relative maximum velocity to that of apparent kinetic constant
Thymidylate synthase [2] = biological target: Thymidylate synthase (Homo sapiens, UniProt P04818); assay: Compound was evaluated for the inhibition of human Thymidylate Synthase; conditions: read-out: I50
Thymidylate synthase (Homo sapiens, UniProt P04818), sequence (P04818 whole entry): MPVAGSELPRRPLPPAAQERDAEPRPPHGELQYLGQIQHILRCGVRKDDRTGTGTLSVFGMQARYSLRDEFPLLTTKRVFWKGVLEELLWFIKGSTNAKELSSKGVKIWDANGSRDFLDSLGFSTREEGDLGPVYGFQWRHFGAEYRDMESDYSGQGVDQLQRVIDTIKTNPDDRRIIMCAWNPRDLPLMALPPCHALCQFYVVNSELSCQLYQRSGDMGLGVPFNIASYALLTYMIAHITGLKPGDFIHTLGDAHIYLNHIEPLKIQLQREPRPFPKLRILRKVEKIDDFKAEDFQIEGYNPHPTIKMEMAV

Thymidylate synthase [3] = biological target: Thymidylate synthase (Escherichia coli, UniProt C3SWJ7); assay: Compound was evaluated for the inhibition of Escherichia coli Thymidylate Synthase; conditions: read-out: I50
Thymidylate synthase (Escherichia coli, UniProt C3SWJ7), sequence (C3SWJ7 whole entry): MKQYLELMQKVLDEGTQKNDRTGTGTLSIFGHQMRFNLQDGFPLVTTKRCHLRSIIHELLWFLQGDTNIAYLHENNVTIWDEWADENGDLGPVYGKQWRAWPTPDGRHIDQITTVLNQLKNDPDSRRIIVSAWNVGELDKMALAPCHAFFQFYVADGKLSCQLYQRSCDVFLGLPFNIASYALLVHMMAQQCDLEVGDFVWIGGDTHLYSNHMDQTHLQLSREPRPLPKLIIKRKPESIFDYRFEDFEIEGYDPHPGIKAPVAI

[4] = substrate: C#CCN(Cc1ccc(C(=O)NC(CCC(=O)O)C(=O)O)cc1)Cc1ccc2nc(C)nc(O)c2c1; assay: Relative maximum velocity of Folyl-polyglutamate synthase (relative to control of 50 uM aminopterin); conditions: Sus scrofa
How it was run: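 Substrate activity was measured with partially purified hog liver FPGS, following an earlier published method. Vmax is expressed relative to a control of 50 μM aminopterin that was run in every experiment. Where activity was weak, relative velocity was reported at 200 μM substrate.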

| IC50 (SW480) | IC50 (MCF7) | IC50 (MOLT-4) | Ratio [1] | IC50 (Thymidylate synthase [2]) | IC50 (Thymidylate synthase [3]) | Molecule | IC50 (Manca) | Vmax [4] |
| --- | --- | --- | --- | --- | --- | --- | --- | --- |
| 800 nM | 0.8 µM | 28 µM |  |  |  | C#CCN(Cc1ccc2[nH]c(N)nc(=O)c2c1)c1ccc(C(=O)NC(CCC(=O)O)C(=O)O)cc1 (stereo unspecified) | 0.56 µM |  |
| > 100000 nM | 22 µM | 4.5 µM | 0.38 | 740 nM |  | C#CCN(Cc1ccc(C(=O)NC(CCC(=O)O)C(=O)O)cc1)Cc1ccc2ccnc(O)c2c1 (stereo unspecified) | 9 µM |  |
| 50 nM | 0.007 µM | 1.5 µM | 1.33 | 10 nM | 45 nM | C#CCN(Cc1ccc2nc(C)nc(O)c2c1)c1ccc(C(=O)NC(CCC(=O)O)C(=O)O)cc1 (stereo unspecified) | 0.013 µM |  |
| > 100000 nM | > 100 µM | 4.5 µM |  | 24000 nM | 1880 nM | C#CCN(Cc1ccc2c(c1)C(=O)C[C@H](C)N2)c1ccc(C(=O)NC(CCC(=O)O)C(=O)O)cc1 (stereo partly specified) |  |  |
| > 50000 nM |  |  |  | 1400 nM |  | C#CCN(Cc1ccc(C(=O)NC(CCC(=O)O)C(=O)O)cc1)Cc1ccc2c(c1)C(=O)CC(C)=N2 (stereo unspecified) | > 600 µM |  |
|  |  |  | 32.1 |  |  | Nc1nc(O)c2c(n1)NCC(CNc1ccc(C(=O)N[C@@H](CCC(=O)O)C(=O)O)cc1)N2 (stereo partly specified) |  |  |

The remaining lines, values behind:

| Molecule | IC50 (SW480) | IC50 (MCF7) | IC50 (MOLT-4) | Ratio [1] | IC50 (Thymidylate synthase [2]) | IC50 (Thymidylate synthase [3]) | IC50 (Manca) | Vmax [4] |
| --- | --- | --- | --- | --- | --- | --- | --- | --- |
| C#CCN(Cc1ccc2c(c1)C(=O)N[C@H](C)N2)c1ccc(C(=O)NC(CCC(=O)O)C(=O)O)cc1 (stereo partly specified) | 600 nM |  |  |  | 430 nM | 1500 nM |  |  |
| Nc1nc(=O)c2c([nH]1)NCC(CNc1ccc(C(=O)N[C@H](CCC(=O)O)C(=O)O)cc1)N2C=O (stereo partly specified) |  |  | 3.5 µM |  |  |  |  |  |
| CN(Cc1cnc2nc(N)nc(N)c2n1)c1ccc(C(=O)N[C@@H](CCC(=O)O)C(=O)O)cc1 [METHOTREXATE] |  |  | 1.4 µM |  |  |  |  |  |
| C#CCN(Cc1ccc(C(=O)NC(CCC(=O)O)C(=O)O)cc1)Cc1ccc2nc(N)nc(O)c2c1 (stereo unspecified) | > 100000 nM | > 100 µM |  | 1.9 | 31000 nM | 201000 nM | > 80 µM |  |
| Nc1nc(=O)c2nc(CNc3ccc(C(=O)N[C@@H](CCC(=O)O)C(=O)O)cc3)cnc2[nH]1 [FOLIC ACID] |  |  | > 100 µM | 0.77 |  |  |  |  |
| C#CCN(Cc1ccc(C(=O)NC(CCC(=O)O)C(=O)O)cc1)Cc1ccc2nc(C)nc(O)c2c1 (stereo unspecified) | > 100000 nM | > 100 µM | 7 µM | 2.01 | 83000 nM | 515000 nM |  |  |
| Folylpolyglutamate synthase, mitochondrial (Homo sapiens), Q05932 (protein) MSRARSHLRAALFLAAASARGITTQVAARRGLSAWPVPQEPSMEYQDAVRMLNTLQTNAGYLEQVKRQRGDPQTQLEAMELYLARSGLQVEDLDRLNIIHVTGTKGKGSTCAFTECILRSYGLKTGFFSSPHLVQVRERIRINGQPISPELFTKYFWRLYHRLEETKDGSCVSMPPYFRFLTLMAFHVFLQEKVDLAVVEVGIGGAYDCTNIIRKPVVCGVSSLGIDHTSLLGDTVEKIAWQKGGIFKQGVPAFTVLQPEGPLAVLRDRAQQISCPLYLCPMLEALEEGGPPLTLGLEGEHQRSNAALALQLAHCWLQRQDRHGAGEPKASRPGLLWQLPLAPVFQPTSHMRLGLRNTEWPGRTQVLRRGPLTWYLDGAHTASSAQACVRWFRQALQGRERPSGGPEVRVLLFNATGDRDPAALLKLLQPCQFDYAVFCPNLTEVSSTGNADQQNFTVTLDQVLLRCLEHQQHWNHLDEEQASPDLWSAPSPEPGGSASLLLAPHPPHTCSASSLVFSCISHALQWISQGRDPIFQPPSPPKGLLTHPVAHSGASILREAAAIHVLVTGSLHLVGGVLKLLEPALSQ |  |  |  |  |  |  |  | 138% |
